Data: ChEMBL document CHEMBL1122233, “Antihypertensive 9-substituted 1-oxa-4,9-diazaspiro[5.5]undecan-3-ones” (J Med Chem, 1983)

Tests used:
[1] = test system: Rattus norvegicus; assay: Percentage fall in systolic blood pressure after 1 hr at 50 mg/kg given perorally; assay type: functional, organism-based; parameters: dose 50 mg/kg; details: Artery
Outline: (§1)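 Male Okamoto-Aoki spontaneously hypertensive rats, trained, in groups of four matched for mean systolic pressure; five treated groups and one vehicle control run concurrently. Oral dosing in water (solution or suspension, 0.1 mL/10 g) on two consecutive mornings. On day 2, rats were restrained at 30.0 ± 1.0 °C and tail-cuff systolic pressure recorded at 1–4 h; percent fall versus control, 1-tail t test, p ≤ 0.05.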

[2] = test system: Rattus norvegicus; assay: (§2) Percentage fall in systolic blood pressure after 4 hours at 50 mg/kg given perorally; assay type: functional, organism-based; parameters: dose 50 mg/kg; details: Artery; outline: as §1
[3] = test system: Rattus norvegicus; assay: Percentage fall in systolic blood pressure after 2 hours at 50 mg/kg given perorally; assay type: functional, organism-based; parameters: dose 50 mg/kg; details: Artery; outline: as §1
[4] = test system: Rattus norvegicus; assay: (§3) Percentage fall in systolic blood pressure after 3 hours at 50 mg/kg given perorally; assay type: functional, organism-based; parameters: dose 50 mg/kg; details: Artery; outline: as §1
[5] = test system: Rattus norvegicus; assay: Percentage fall in systolic blood pressure after 4 hr at 25 mg/kg given perorally; assay type: functional, Artery; details: route oral; outline: as §1
[6] = test system: Rattus norvegicus; assay: Percentage fall in systolic blood pressure after 2 hr at 25 mg/kg given perorally; assay type: functional, Artery; details: route oral; outline: as §1
[7] = test system: Rattus norvegicus; assay: Percentage fall in systolic blood pressure after 4 hr at 12.5 mg/kg given perorally; assay type: functional, Artery; details: route oral; outline: as §1
[8] = test system: Rattus norvegicus; assay: Percentage fall in systolic blood pressure after 2 hr at 12.5 mg/kg given perorally; assay type: functional, Artery; details: route oral; outline: as §1
[9] = test system: Rattus norvegicus; assay: Percentage fall in systolic blood pressure after 1 hr at 12.5 mg/kg given perorally; assay type: functional, Artery; details: route oral
Outline: (§4)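 Male Okamoto-Aoki SHR, four per group, with a concurrent vehicle control group. Oral dosing in water (0.1 mL/10 g) on two consecutive mornings. After the day-2 dose, rats were restrained in a 30 °C chamber. Tail-cuff systolic pressure was taken at 1-4 h from four traces per rat. Result is % decrease versus control mean, by 1-tailed t test, p ≤ 0.05.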

[10] = test system: Rattus norvegicus; assay: (§5) Percentage fall in systolic blood pressure after 3 hr at 25 mg/kg given perorally; assay type: functional, Artery; details: route oral, 25 mg/kg; outline: as §1
[11] = test system: Rattus norvegicus; assay: Percentage fall in systolic blood pressure after 4 hours at 25 mg/kg given perorally; assay type: functional, Artery; details: route oral; outline: as §1
[12] = test system: Rattus norvegicus; assay: Percentage fall in systolic blood pressure after 3 hours at 25 mg/kg given perorally; assay type: functional, Artery; details: route oral; outline: as §1
[13] = test system: Rattus norvegicus; assay: (§6) Percentage fall in systolic blood pressure after 1 hr at 25 mg/kg given perorally; assay type: functional, Artery; details: route oral; outline: as §1
[14] = test system: Rattus norvegicus; assay: Percentage fall in systolic blood pressure after 2 hours at 25 mg/kg given perorally; assay type: functional, organism-based; parameters: dose 25 mg/kg; details: Artery; outline: as §1
[15] = test system: Rattus norvegicus; assay: as §5; assay type: functional, organism-based; parameters: dose 25 mg/kg; details: Artery; outline: as §1
[16] = test system: Rattus norvegicus; assay: as §6; assay type: functional, organism-based; parameters: dose 25 mg/kg; details: Artery; outline: as §1
[17] = test system: Rattus norvegicus; assay: as §2; assay type: functional, organism-based; parameters: dose 50 mg/kg; details: Artery; outline: as §4; remark: listed apart in the source
[18] = test system: Rattus norvegicus; assay: as §3; assay type: functional, organism-based; parameters: dose 50 mg/kg; details: Artery; outline: as §4; remark: listed apart in the source
[19] = test system: Rattus norvegicus; assay: Percentage fall in systolic blood pressure after 2 hours at 50 mg/kg given perorally.; assay type: functional, Artery; details: route oral; outline: as §1

How did the “Decrease in SBP” value [1] turn out when `O=C1COC2(CCN(CC(O)C3COc4ccccc4O3)CC2)C(c2ccccc2)N1` (configuration not stated) was run?
The value was “Not significant”.

And the “Decrease in SBP” value [2]?
Its value is “Not significant”.

And the “Decrease in SBP” value [3]?
The value was “Not significant”.

And the “Decrease in SBP” value [4]?
Its value is “Not significant”.

What does the source list for `CN1CC2(CCN(CC(O)C3COc4ccccc4O3)CC2)OCC1=O` (stereo in doubt; 61)?
Decrease in SBP [5]: 40%; Decrease in SBP ([6]; 25 mg/kg): 36%; Decrease in SBP [7]: 19%; Decrease in SBP [8]: 22%; Decrease in SBP [9]: 25%; Decrease in SBP [10]: 40%

Which results are given for `O=C1COC2(CCN(CCc3ccc(O)cc3)CC2)CN1`?
Decrease in SBP [11]: 21%; Decrease in SBP [12]: 11%; Decrease in SBP [13]: 13%; Decrease in SBP [14]: Not significant

For `O=C1COC2(CCN(CC(O)C3COc4ccccc4O3)CC2)CN1c1ccccc1` (configuration not stated), which “Decrease in SBP” value [5] is on record?
The value was 16%.

What about the “Decrease in SBP” value [15] of the same compound?
The value was “Not significant”.

What about the “Decrease in SBP” value [6] of the same compound?
Its value is 25%.

What about the “Decrease in SBP” value [16] of the same compound?
The value was “Not significant”.

How did the “Decrease in SBP” value [1] turn out when `O=C1COC2(CCN(CC(O)COc3ccccc3)CC2)CN1` (configuration not stated) was run?
The value was “Not significant”.

And the “Decrease in SBP” value [17]?
Its value is “Not significant”.

What about the “Decrease in SBP” value [18] of the same compound?
The value was “Not significant”.

What about the “Decrease in SBP” value [19] of the same compound?
Its value is 18%.
